# Source: ChEMBL document CHEMBL1142636 (2000)
# Tests used:
# UO-31 = experiment: Growth inhibition of human UO31 cells; assay type: functional
# In short: (§1)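 Tested at the NCI in its human disease-oriented in vitro screen of 60 tumour cell lines, following the Monks et al. methods. Activity is expressed as GI50, given as log molar values.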
# TK-10 = experiment: Growth inhibition of human TK10 cells; assay type: functional; in short: as §1
# ACHN = experiment: Growth inhibition of human ACHN cells; assay type: functional
# 786-0 = experiment: Growth inhibition of human 786-0 cells; assay type: functional
# SK-OV-3 = experiment: Growth inhibition of human SK-OV-3 cells; assay type: functional; in short: as §1
# [1] = Growth inhibition of human OVACR8 cells; assay type: functional
# [2] = Growth inhibition of human OVACR5 cells; assay type: functional
# [3] = Growth inhibition of human OVACR4 cells; assay type: functional
# [4] = Growth inhibition of human […] cells; assay type: functional
# IGROV-1 = experiment: Growth inhibition of human IGROV1 cells; assay type: functional
# UACC-62 = experiment: Growth inhibition of human UACC62 cells; assay type: functional; in short: as §1
# SK-MEL-5 = experiment: Growth inhibition of human SK-MEL-5 cells; assay type: functional; details: for EC50: read-out: ED50 (the source's name); in short: as §1
# SK-MEL-28 = experiment: Growth inhibition of human SK-MEL-28 cells; assay type: functional; in short: as §1
# SK-MEL-2 = experiment: Growth inhibition of human SK-MEL-2 cells; assay type: functional; in short: as §1
# M19-MEL = experiment: Growth inhibition of human M19-MEL cells; assay type: functional
# M14 = experiment: Growth inhibition of human M14 cells; assay type: functional
# Malme-3M = experiment: Growth inhibition of human MALME-3M cells; assay type: functional
# LOX IMVI = experiment: Growth inhibition of human LOX IMVI cells; assay type: functional
# XF498 = experiment: Growth inhibition of human XF498 cells; assay type: functional; in short: as §1
# U-251 = experiment: Growth inhibition of human U251 cells; assay type: functional; in short: as §1
# SNB-75 = experiment: Growth inhibition of human SNB75 cells; assay type: functional; in short: as §1
# SNB-19 = experiment: Growth inhibition of human SNB19 cells; assay type: functional; in short: as §1
# SF-539 = experiment: Growth inhibition of human SF539 cells; assay type: functional; in short: as §1
# SF-268 = experiment: Growth inhibition of human SF268 cells; assay type: functional; in short: as §1
# SW-620 = experiment: Growth inhibition of human SW620 cells; assay type: functional; in short: as §1
# KM-20L2 = experiment: Growth inhibition of human KM20L2 cells; assay type: functional
# HCT-15 = experiment: Growth inhibition of human HCT15 cells; assay type: functional
# HCT-116 = experiment: Growth inhibition of human HCT116 cells; assay type: functional
# HCC 2998 = experiment: Growth inhibition of human HCC2998 cells; assay type: functional
# DLD-1 = experiment: Growth inhibition of human DLD1 cells; assay type: functional
# COLO 205 = experiment: Growth inhibition of human COLO205 cells; assay type: functional; details: for EC50: read-out: ED50 (the source's name)
# DMS-273 = experiment: Growth inhibition of human DMS273 cells; assay type: functional
# [5] = Growth inhibition of human DMS144 cells; assay type: functional
# [6] = Growth inhibition of human LXFL529 cells; assay type: functional; details: LXFL 529
# NCI-H522 = experiment: Growth inhibition of human NCI-H522 cells; assay type: functional
# NCI-H460 = experiment: Growth inhibition of human NCI-H460 cells; assay type: functional
# NCI-H322M = experiment: Growth inhibition of human NCI-H322M cells; assay type: functional
# NCI-H226 = experiment: Growth inhibition of human NCI-H226 cells; assay type: functional
# HOP-92 = experiment: Growth inhibition of human HOP92 cells; assay type: functional
# A549 = experiment: Growth inhibition of human A549 cells; assay type: functional
# SR = experiment: Growth inhibition of human SR cells; assay type: functional; in short: as §1
# [7] = Growth inhibition of human RPMI8266 cells; assay type: functional
# MOLT-4 = experiment: Growth inhibition of human MOLT4 cells; assay type: functional
# K562 = experiment: Growth inhibition of human K562 cells; assay type: functional
# [8] = Growth inhibition of human HL60(TB) cells; assay type: functional, HL-60(TB); details: HL-60
# CCRF-CEM = experiment: Growth inhibition of human CCRF-CEM cells; assay type: functional
# KB = experiment: Growth inhibition of human KB cells; assay type: functional; details: read-out: ED50 (the source's name)
# In short: (§2)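 In-house cytotoxicity assay following an NCI protocol, run on a panel of human tumour lines: KB nasopharyngeal epidermoid carcinoma and HCT-8 ileocecal adenocarcinoma. Potency is reported as ED50 in µg/mL.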
# HCT-8 = experiment: Growth inhibition of human HCT8 cells; assay type: functional; details: read-out: ED50 (the source's name); in short: as §2
structure (smiles),measurement,setting,value
COc1ccc2c([nH]c3cc(O)c(C)cc32)c1CC=C(C)C,GI50,UO-31,14.5 µM
same,GI50,TK-10,5.01 µM
same,GI50,ACHN,9.33 µM
same,GI50,786-0,4.37 µM
same,GI50,SK-OV-3,25.1 µM
same,GI50,[1],4.47 µM
same,GI50,[2],25.1 µM
same,GI50,[3],22.4 µM
same,GI50,[4],5.37 µM
same,GI50,IGROV-1,2.29 µM
same,GI50,UACC-62,9.12 µM
same,GI50,SK-MEL-5,8.13 µM
same,GI50,SK-MEL-28,25.1 µM
same,GI50,SK-MEL-2,25.1 µM
same,GI50,M19-MEL,12.3 µM
same,GI50,M14,1.62 µM
same,GI50,Malme-3M,17.4 µM
same,GI50,LOX IMVI,4.37 µM
same,GI50,XF498,25.1 µM
same,GI50,U-251,5.89 µM
same,GI50,SNB-75,11.5 µM
same,GI50,SNB-19,25.1 µM
same,GI50,SF-539,7.94 µM
same,GI50,SF-268,9.55 µM
same,GI50,SW-620,6.76 µM
same,GI50,KM-20L2,16.2 µM
same,GI50,HCT-15,5.13 µM
same,GI50,HCT-116,12 µM
same,GI50,HCC 2998,5.5 µM
same,GI50,DLD-1,9.12 µM
same,GI50,COLO 205,25.1 µM
same,GI50,DMS-273,8.51 µM
same,GI50,[5],20.9 µM
same,GI50,[6],8.71 µM
same,GI50,NCI-H522,5.89 µM
same,GI50,NCI-H460,5.62 µM
same,GI50,NCI-H322M,10.7 µM
same,GI50,NCI-H226,25.1 µM
same,GI50,HOP-92,7.94 µM
same,GI50,A549,8.51 µM
same,GI50,SR,7.24 µM
same,GI50,[7],8.32 µM
same,GI50,MOLT-4,4.9 µM
same,GI50,K562,5.75 µM
same,GI50,[8],7.94 µM
same,GI50,CCRF-CEM,5.37 µM
CC1=CC(=O)c2[nH]c3ccc(F)cc3c2C1=O,EC50,SK-MEL-5,2.51 µg/mL
same,EC50,COLO 205,9.19 µg/mL
same,EC50,KB,5.25 µg/mL
same,EC50,HCT-8,5.88 µg/mL
COc1ccc2c3c([nH]c2c1)C(=O)C(C)=CC3=O,EC50,SK-MEL-5,3.92 µg/mL
same,EC50,COLO 205,4.51 µg/mL
same,EC50,KB,4.51 µg/mL
same,EC50,HCT-8,5.09 µg/mL
COc1cccc2c3c([nH]c12)C(=O)C=C(C)C3=O,EC50,SK-MEL-5,3.55 µg/mL
same,EC50,COLO 205,4.22 µg/mL
same,EC50,KB,4.95 µg/mL
same,EC50,HCT-8,5.3 µg/mL
